Read-outs that look alike come from different tables or passages of the source.
Experiments:
[1] = LHQW components in human plasma after repeated oral dosing; type: in vivo; conditions: after repeated oral administration of LHQW capsule, semi-quantitative
ACE2 [2] = target: T1, ACE2 (Homo sapiens, UniProt Q9BYF1); test: SPR analysis of affinity to ACE2 recombinant protein; type: binding; conditions: for Rmax: SPR fit; for χ^2: SPR fit quality; for Kd: SPR, steady-state affinity model (1:1), 0.024 to 50 μmol/L
Target sequence in this assay (Q9BYF1 18-740): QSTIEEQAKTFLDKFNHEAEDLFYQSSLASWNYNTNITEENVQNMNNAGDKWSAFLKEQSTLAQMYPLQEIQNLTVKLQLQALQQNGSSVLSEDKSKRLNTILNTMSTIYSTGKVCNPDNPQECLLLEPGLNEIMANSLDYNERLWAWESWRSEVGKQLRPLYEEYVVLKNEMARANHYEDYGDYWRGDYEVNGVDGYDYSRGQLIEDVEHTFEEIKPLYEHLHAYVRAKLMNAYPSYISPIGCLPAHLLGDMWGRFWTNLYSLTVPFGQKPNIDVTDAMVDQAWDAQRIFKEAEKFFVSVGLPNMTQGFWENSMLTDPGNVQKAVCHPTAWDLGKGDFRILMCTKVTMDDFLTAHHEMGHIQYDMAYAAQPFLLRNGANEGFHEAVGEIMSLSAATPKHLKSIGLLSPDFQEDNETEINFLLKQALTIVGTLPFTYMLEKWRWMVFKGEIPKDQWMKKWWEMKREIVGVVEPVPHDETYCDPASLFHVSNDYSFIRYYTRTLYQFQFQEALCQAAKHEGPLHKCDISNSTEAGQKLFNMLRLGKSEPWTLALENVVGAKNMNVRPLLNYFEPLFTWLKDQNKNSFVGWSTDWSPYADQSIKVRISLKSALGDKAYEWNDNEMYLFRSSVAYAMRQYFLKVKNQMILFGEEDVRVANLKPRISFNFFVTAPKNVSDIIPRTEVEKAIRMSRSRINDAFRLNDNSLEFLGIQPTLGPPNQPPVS

ACE2 [3] = target: T1, ACE2; test: Test of ACE2 inhibitory activity; type: biochemical
Summary of the method: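 ACE2 inhibition was measured with a commercial inhibitor screening kit following the supplier's instructions. Each data point was run in duplicate and reported as the mean value. IC50 came from nonlinear curve fitting.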
Target sequence in this assay (Q9BYF1 18-805): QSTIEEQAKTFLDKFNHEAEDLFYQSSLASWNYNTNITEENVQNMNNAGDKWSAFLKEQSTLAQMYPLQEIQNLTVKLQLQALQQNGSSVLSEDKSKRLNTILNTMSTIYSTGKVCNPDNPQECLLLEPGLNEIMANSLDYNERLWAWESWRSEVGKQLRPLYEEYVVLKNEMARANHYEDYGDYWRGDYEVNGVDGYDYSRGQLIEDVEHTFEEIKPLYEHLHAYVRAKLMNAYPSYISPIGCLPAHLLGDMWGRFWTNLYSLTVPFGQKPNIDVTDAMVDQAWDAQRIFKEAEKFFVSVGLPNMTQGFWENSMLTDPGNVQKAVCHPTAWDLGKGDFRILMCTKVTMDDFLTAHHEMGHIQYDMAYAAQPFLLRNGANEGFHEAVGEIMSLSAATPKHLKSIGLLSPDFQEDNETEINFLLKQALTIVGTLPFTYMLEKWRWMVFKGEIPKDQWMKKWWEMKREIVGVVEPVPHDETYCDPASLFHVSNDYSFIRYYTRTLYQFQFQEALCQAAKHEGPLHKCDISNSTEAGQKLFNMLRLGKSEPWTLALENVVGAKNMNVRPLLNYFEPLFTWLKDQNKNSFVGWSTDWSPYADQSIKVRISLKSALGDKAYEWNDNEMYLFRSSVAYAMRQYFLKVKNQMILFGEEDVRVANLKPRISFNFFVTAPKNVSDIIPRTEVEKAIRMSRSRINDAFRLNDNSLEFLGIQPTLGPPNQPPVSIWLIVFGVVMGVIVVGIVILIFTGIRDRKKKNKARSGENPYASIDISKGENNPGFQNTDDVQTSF

ACE2 [4] = target: T1, ACE2; test: Comprehensive 2D ACE2 column/C18 column/TOFMS biochromatography screening; type: binding; conditions: urine sample, LHQW extract or standard
Summary of the method: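 Stationary phase: His-tagged recombinant human ACE2 immobilised on MPTS/GMBS-modified silica, confirmed by pronase digestion and anti-ACE2 immunoblot. First dimension was the ACE2 column (10 × 2.0 mm, 5 μm) in 10 mmol/L ammonium acetate at 0.2 mL/min. Retained fractions went by alternating 10-port valve loops to a C18 column (0.1% formic acid/acetonitrile gradient, 0.4 mL/min) and then TOFMS.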
Target sequence in this assay (Q9BYF1 18-740): as the sequence (Q9BYF1 18-740) above

Compound: C=CC1CNC(=S)O1 (racemic) [(R,S)-goitrin]
- Human in vivo exposure (in words) [1]: higher human exposure

Compound: O=C1c2cccc(O)c2C(=O)c2c(O)cc(CO)cc21 [Aloe-emodin (216), Aloe-emodin]
- ACE2 binding ability by SPR (in words) (ACE2 [2]): could also exhibit ACE2 binding activity
- Rmax (ACE2 [2]): 16.120 RU
- χ^2 (ACE2 [2]): 7.720
- ACE2 inhibitory effect (in words) (ACE2 [3]; ACE2 Inhibitor Screening Kit): no inhibitory effect

Compound: N#C[C@H](O[C@@H]1O[C@H](CO[C@@H]2O[C@H](CO)[C@@H](O)[C@H](O)[C@H]2O)[C@@H](O)[C@H](O)[C@H]1O)c1ccccc1 [Amygdalin (33), Amygdalin]
- Rmax (ACE2 [2]): 6.856 RU
- χ^2 (ACE2 [2]): 0.462
- Retention on ACE2 biochromatography column (potential ACE2 binding) (ACE2 [4]): potential ACE2 binding activity

Compound: Cc1cc(O[C@@H]2OC(CO)[C@@H](O)C(O)C2O)c2c(c1)C(=O)c1cc(O)cc(O)c1C2=O (stereo partly drawn) [Emodin 8-O-β-D-glucoside (195), Emodin 8-O-β-D-glucoside]
- ACE2 binding ability by SPR (in words) (ACE2 [2]): could also exhibit ACE2 binding activity
- Rmax (ACE2 [2]): 16.930 RU
- χ^2 (ACE2 [2]): 3.190
- Kd (ACE2 [2]): 21.3 µM
- IC50 (ACE2 [3]; read-out: IC50 of ACE2 inhibition, ACE2 Inhibitor Screening Kit): 22.5 µM

Compound: C[C@@H]1O[C@@H](OC[C@H]2O[C@@H](OCCc3ccc(O)c(O)c3)[C@H](O)[C@@H](O)[C@@H]2OC(=O)/C=C/c2ccc(O)c(O)c2)[C@H](O)[C@H](O)[C@H]1O [Forsythoside A (128), Forsythoside A]
- Rmax (ACE2 [2]): 21.490 RU
- χ^2 (ACE2 [2]): 5.280
- Kd (ACE2 [2]): 15.8 µM
- ACE2 inhibitory effect (in words) (ACE2 [3]; ACE2 Inhibitor Screening Kit): have ACE2 inhibitory effects
- Retention on ACE2 biochromatography column (potential ACE2 binding) (ACE2 [4]): potential ACE2 binding activity
- Human in vivo exposure (in words) [1]: low in vivo exposure

Compound: C[C@@H]1O[C@@H](OC[C@H]2O[C@@H](OCCc3ccc(O)c(O)c3)[C@H](O)[C@@H](OC(=O)/C=C/c3ccc(O)c(O)c3)[C@@H]2O)[C@H](O)[C@H](O)[C@H]1O [Forsythoside I (104), Forsythoside I]
- Rmax (ACE2 [2]): 19.020 RU
- χ^2 (ACE2 [2]): 1.910
- Kd (ACE2 [2]): 18.7 µM
- ACE2 inhibitory effect (in words) (ACE2 [3]; ACE2 Inhibitor Screening Kit): have ACE2 inhibitory effects
- Retention on ACE2 biochromatography column (potential ACE2 binding) (ACE2 [4]): potential ACE2 binding activity
- Human in vivo exposure (in words) [1]: low in vivo exposure

Compound: CC1(C)[C@@H](O[C@H]2O[C@H](C(=O)O)[C@@H](O)[C@H](O)[C@H]2O[C@@H]2O[C@H](C(=O)O)[C@@H](O)[C@H](O)[C@H]2O)CC[C@]2(C)[C@H]3C(=O)C=C4[C@@H]5C[C@@](C)(C(=O)O)CC[C@]5(C)CC[C@@]4(C)[C@]3(C)CC[C@@H]12 [Glycyrrhizin (222), Glycyrrhizin]
- Rmax (ACE2 [2]): 9.614 RU
- χ^2 (ACE2 [2]): 0.321
- ACE2 inhibitory effect (in words) (ACE2 [3]; ACE2 Inhibitor Screening Kit, listed as Glycyrrhizin): poor inhibitory effect
- ACE2 inhibitory effect (in words) (ACE2 [3]; ACE2 Inhibitor Screening Kit, listed as glycyrrhizin): did not show significant peptidase inhibitory effects
- Retention on ACE2 biochromatography column (potential ACE2 binding) (ACE2 [4]): potential ACE2 binding activity
- Human in vivo exposure (in words) [1]: high in vivo exposure concentrations

Compound: CC(C)C[C@H](N[C@@H](Cc1cncn1Cc1cc(Cl)cc(Cl)c1)C(=O)O)C(=O)O [MLN-4760, reference compound]
- IC50 (ACE2 [3]): 0.063 µM
- Retention on ACE2 biochromatography column (potential ACE2 binding) (ACE2 [4]): significant retention

Compound: O=C(/C=C/c1ccc(O)c(O)c1)O[C@@H]1C[C@@](O)(C(=O)O)C[C@@H](O)[C@@H]1O [Neochlorogenic acid (19), Neochlorogenic acid]
- Rmax (ACE2 [2]): 6.894 RU
- χ^2 (ACE2 [2]): 1.260
- Kd (ACE2 [2]): 7.88 µM

Compound: COc1cc(O)c2c(c1)C(=O)c1cc(C)cc(O)c1C2=O [Physcion (230), Physcion]
- ACE2 binding ability by SPR (in words) (ACE2 [2]): could also exhibit ACE2 binding activity
- Rmax (ACE2 [2]): 18.390 RU
- χ^2 (ACE2 [2]): 1.630

Compound: N#C[C@H](O[C@@H]1O[C@H](CO)[C@@H](O)[C@H](O)[C@H]1O)c1ccccc1 [Prunasin (37), Prunasin]
- Rmax (ACE2 [2]): 3.814 RU
- χ^2 (ACE2 [2]): 0.244
- ACE2 inhibitory effect (in words) (ACE2 [3]; ACE2 Inhibitor Screening Kit): did not show significant peptidase inhibitory effects
- Retention on ACE2 biochromatography column (potential ACE2 binding) (ACE2 [4]): potential ACE2 binding activity

Compound: O=c1c(O)c(-c2ccc(O)c(O)c2)oc2cc(O)cc(O)c12 [Quercetin (190), Quercetin]
- ACE2 binding ability by SPR (in words) (ACE2 [2]): certain binding ability with ACE2
- Rmax (ACE2 [2]): 12.780 RU
- χ^2 (ACE2 [2]): 1.580

Compound: O=C(O)c1cc(O)c2c(c1)C(=O)c1cccc(O)c1C2=O [Rhein (226), Rhein]
- Rmax (ACE2 [2]): 13.200 RU
- χ^2 (ACE2 [2]): 0.669
- IC50 (ACE2 [3]): 18.3 µM
- ACE2 inhibitory effect (in words) (ACE2 [3]; ACE2 Inhibitor Screening Kit): best ACE2 inhibitory effect
- Retention on ACE2 biochromatography column (potential ACE2 binding) (ACE2 [4]): potential ACE2 binding activity
- Human in vivo exposure (in words) ([1]; listed as Rhein): high exposure in human serum
- Human in vivo exposure (in words) ([1]; listed as rhein): relatively high

Compound: C[C@@H]1O[C@@H](OC[C@H]2O[C@@H](Oc3c(-c4ccc(O)c(O)c4)oc4cc(O)cc(O)c4c3=O)[C@H](O)[C@@H](O)[C@@H]2O)[C@H](O)[C@H](O)[C@H]1O [Rutin (124), Rutin]
- ACE2 binding ability by SPR (in words) (ACE2 [2]): certain binding ability with ACE2
- Rmax (ACE2 [2]): 12.770 RU
- χ^2 (ACE2 [2]): 1.290
- Retention on ACE2 biochromatography column (potential ACE2 binding) (ACE2 [4]): potential ACE2 binding activity

Compound: CN[C@@H](C)[C@H](O)c1ccccc1 [ephedrine]
- Human in vivo exposure (in words) [1]: higher human exposure

Compound: C[C@@H]1O[C@@H](OC[C@H]2O[C@@H](OCCc3ccc(O)c(O)c3)[C@H](O)[C@@H](O)[C@@H]2O)[C@H](O)[C@H](O)[C@H]1O [forsythoside E]
- ACE2 inhibitory effect (in words) (ACE2 [3]; ACE2 Inhibitor Screening Kit): no ACE2 inhibitory activities

Compound: CN[C@@H](C)[C@@H](O)c1ccccc1 [pseudoephedrine]
- Human in vivo exposure (in words) [1]: higher human exposure

Compound: C[C@@H]1O[C@@H](Oc2c(-c3ccc(O)c(O)c3)oc3cc(O)cc(O)c3c2=O)[C@H](O)[C@H](O)[C@H]1O [quercitrin]
- Human in vivo exposure (in words) [1]: higher human exposure

Compound: OC[C@H]1O[C@@H](OCCc2ccc(O)cc2)[C@H](O)[C@@H](O)[C@@H]1O [salidroside]
- Human in vivo exposure (in words) [1]: higher human exposure

Compound: Forsythoside B [Forsythoside B (125)]
- ACE2 binding ability by SPR (in words) (ACE2 [2]): low binding activity
- Rmax (ACE2 [2]): 10.620 RU
- χ^2 (ACE2 [2]): 0.328
- ACE2 inhibitory effect (in words) (ACE2 [3]; ACE2 Inhibitor Screening Kit): have ACE2 inhibitory effects

Compound: forsythin
- ACE2 inhibitory effect (in words) (ACE2 [3]; ACE2 Inhibitor Screening Kit): no ACE2 inhibitory activities

Source: paper PMC7547831 (Acta Pharmaceutica Sinica. B, 2020)
